Reference: ChEMBL document CHEMBL3997766, “Synthesis and pre-clinical studies of new amino-acid ester thiazolide prodrugs” (Eur J Med Chem, 2017)

How the values were obtained:
Plasma = test: Drug metabolism in Sprague-Dawley rat assessed as Tizoxanide in plasma at 28 mg/kg, po measured at 0.083 hrs post dose; type: ADME, organism-based; details: in vivo
Canis familiaris [1] = test: Toxicity in Beagle dog up to 25 mg/kg, po administered as gelatin capsule once daily for 28 days measured on day 29 followed by two weeks of recovery period; type: organism-based, Canis lupus familiaris; details: in vivo, 672 h
Procedure, shortened: (§1)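 Sub-acute study in Beagle dogs dosed orally by gelatin capsule at 5, 15 and 25 mg/kg once a day for 28 consecutive days.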

Rattus norvegicus [2] = test: Toxicity in Sprague-Dawley rat assessed as mixed cell inflammation in stomach at 75 mg/kg administered as oral gavage qd for 28 consecutive days followed by 2 weeks recovery period by microscopic method; type: organism-based; details: in vivo, 336 h
Procedure, shortened: (§2)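 Sub-acute study in Sprague-Dawley rats dosed orally with a suspension at 10, 30 and 75 mg/kg once daily for 28 consecutive days. Four groups of up to 30 rats each (15M/15F).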

Canis familiaris [3] = test: Toxicity in Beagle dog administered orally as gelatin capsule once daily for 28 days; set-up: species or system Canis lupus familiaris; details: in vivo, po, 672 h
Procedure, shortened: (§3)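 Sub-acute study in Beagle dogs: 5, 15 or 25 mg/kg/day given orally in a single gelatin capsule once a day for 28 consecutive days to assess systemic exposure and toxicity, with NOAEL determination.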

Canis familiaris [4] = test: Toxicity in Beagle dog assessed as thickened duodenum up to 25 mg/kg, po administered as gelatin capsule once daily for 28 days measured on day 29; type: organism-based, Canis lupus familiaris; details: in vivo, 672 h; procedure, shortened: as §1
Rattus norvegicus [5] = test: Toxicity in Sprague-Dawley rat assessed as eosinophilic cytoplasmic bodies in epithelial cells of duodenum at 75 mg/kg administered as oral gavage qd for 28 consecutive days measured on day 29 by microscopic method; type: organism-based; details: in vivo; procedure, shortened: as §2
Rattus norvegicus [6] = test: Toxicity in Sprague-Dawley rat assessed as eosinophilic cytoplasmic bodies in epithelial cells of stomach at 10 to 75 mg/kg administered as oral gavage qd for 28 consecutive days followed by 2 weeks recovery period by microscopic method; type: organism-based; details: in vivo, 336 h; procedure, shortened: as §2
Rattus norvegicus [7] = test: Toxicity in Sprague-Dawley rat assessed as erosions in stomach at 30 to 75 mg/kg administered as oral gavage qd for 28 consecutive days measured on day 29 by microscopic method; type: organism-based; details: in vivo
Procedure, shortened: (§4)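 Sub-acute study in Sprague-Dawley rats: 10, 30 or 75 mg/kg given orally once a day for 28 consecutive days as a yellow suspension. There were 4 groups of up to 30 rats each (15M/15F), including a control. Body weight, clinical observations and terminal findings were assessed.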

Rattus norvegicus [8] = test: Toxicity in Sprague-Dawley rat assessed as hemorrhage in stomach at 30 to 75 mg/kg administered as oral gavage qd for 28 consecutive days measured on day 29 by microscopic method; type: organism-based; details: in vivo; procedure, shortened: as §4
Canis familiaris [9] = test: Toxicity in Beagle dog up to 25 mg/kg, po administered as gelatin capsule once daily for 28 days measured on day 29; type: organism-based, Canis lupus familiaris; details: in vivo, 672 h; procedure, shortened: as §1
Rattus norvegicus [10] = test: AUC (0 to t) in Sprague-Dawley rat assessed as Tizoxanide level in plasma at 6 mg/kg, iv administered as single dose; type: ADME, organism-based; details: in vivo
Procedure, shortened: (§5)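 Plasma tizoxanide and tizoxanide glucuronide were measured and PK parameters derived. AUCs were dose-corrected to 30 mg/kg for bioavailability.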

Rattus norvegicus [11] = test: Neurotoxicity in Sprague-Dawley rat assessed as decreased activity at 1000 mg/kg administered via oral gavage as single dose after 4 to 24 hrs; type: toxicity, organism-based; details: in vivo
Procedure, shortened: (§6)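 Three groups of 10 rats (5M/5F) received a single dose by oral gavage of 100, 300 or 1000 mg/kg, and an untreated group served as control. Clinical signs of CNS effects were recorded at 4 and 24 h after treatment.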

Rattus norvegicus [12] = test: Toxicity in Sprague-Dawley rat assessed as hemorrhage in duodenum at 75 mg/kg administered as oral gavage qd for 28 consecutive days followed by 2 weeks recovery period by microscopic method; type: organism-based; details: in vivo, 336 h; procedure, shortened: as §2
Canis familiaris [13] = test: Toxicity in Beagle dog assessed as emesis at 25 mg/kg, po administered as gelatin capsule once daily for 28 days measured on day 29; type: organism-based, Canis lupus familiaris; details: in vivo, 672 h; procedure, shortened: as §1
Rattus norvegicus [14] = test: Toxicity in Sprague-Dawley rat assessed as increase in liver to body weight ratio at 75 mg/kg administered as oral gavage qd for 28 consecutive days measured on day 29; type: organism-based; details: in vivo; procedure, shortened: as §2
Rattus norvegicus [15] = test: Toxicity in Sprague-Dawley rat assessed as decrease in serum sodium level at 10 to 75 mg/kg administered as oral gavage qd for 28 consecutive days followed by 2 weeks recovery period measured on day 43; type: organism-based; details: in vivo, 336 h; procedure, shortened: as §2
Canis familiaris [16] = test: Drug metabolism in Beagle dog assessed as tizoxanide level in plasma administered orally as gelatin capsule once daily for 28 days measured on day 1 and 29; type: ADME, Canis lupus familiaris; details: po, 672 h
Procedure, shortened: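 Beagle dogs received the drug orally in a single gelatin capsule at 5, 15 or 25 mg/kg once daily for 28 consecutive days in a sub-acute toxicity study assessing systemic exposure.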

Rattus norvegicus [17] = test: Toxicity in Sprague-Dawley rat assessed as mucosal hyperplasia in duodenum at 75 mg/kg administered as oral gavage qd for 28 consecutive days followed by 2 weeks recovery period by microscopic method; type: organism-based; details: in vivo, 336 h
Procedure, shortened: (§7)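 Sub-acute oral toxicity study in Sprague-Dawley rats. The drug was given once daily for 28 consecutive days at 10, 30 or 75 mg/kg, formulated as a suspension. There were 4 groups of up to 30 rats each (15 male, 15 female). The study evaluated systemic exposure to the drug.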

Rattus norvegicus [18] = test: Elimination half life in Sprague-Dawley rat assessed as Tizoxanide level at 6.3 mg/kg, iv administered as single dose; type: ADME, organism-based; details: in vivo
Rattus norvegicus [19] = test: AUC (0 to t) in Sprague-Dawley rat assessed as Tizoxanide level at 30 mg/kg, po administered as single dose; type: ADME, organism-based; details: in vivo; procedure, shortened: as §5
Rattus norvegicus [20] = test: Neurotoxicity in Sprague-Dawley rat assessed as tremors at 1000 mg/kg administered as single dose via oral gavage after 4 to 24 hrs; type: toxicity, organism-based; details: in vivo; procedure, shortened: as §6
Rattus norvegicus [21] = test: Toxicity in Sprague-Dawley rat assessed as early death at 10 to 75 mg/kg administered as oral gavage qd for 28 consecutive days measured up to day 43; type: organism-based; details: in vivo; procedure, shortened: as §4
Rattus norvegicus [22] = test: Cmax in Sprague-Dawley rat assessed as Tizoxanide-glucuronide level in plasma at 6 mg/kg, iv administered as single dose; type: ADME, organism-based; set-up: dose 6 mg/kg, route intravenous; details: in vivo
Procedure, shortened: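 Rats in groups of three received one compound as a single oral dose (30 mg/kg) or a single intravenous injection (6 mg/kg), with four compounds studied separately. Serial blood samples were drawn at 5, 10, 15 and 30 min and at 1, 2, 4, 8, 23 and 24 h post-dose. Plasma parent drug and metabolites were quantified and PK parameters were derived.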

Canis familiaris [23] = test: Toxicity in Beagle dog assessed as effect on coagulation up to 25 mg/kg, po administered as gelatin capsule once daily for 28 days measured on day 29; type: organism-based, Canis lupus familiaris; details: in vivo, 672 h; procedure, shortened: as §1
Rattus norvegicus [24] = test: Toxicity in Sprague-Dawley rat assessed as mucosal hyperplasia in duodenum at 75 mg/kg administered as oral gavage qd for 28 consecutive days measured on day 29 by microscopic method; type: organism-based; details: in vivo; procedure, shortened: as §7
Rattus norvegicus [25] = test: Neurotoxicity in Sprague-Dawley rat assessed as decrease in pain response at 1000 mg/kg administered as single dose via oral gavage after 4 to 24 hrs; type: toxicity, organism-based; details: in vivo; procedure, shortened: as §6
Rattus norvegicus [26] = test: Toxicity in Sprague-Dawley rat assessed as increase in total bilirubin level at 30 to 75 mg/kg administered as oral gavage qd for 28 consecutive days followed by 2 weeks recovery period measured on day 43; type: organism-based; details: in vivo, 336 h; procedure, shortened: as §2
Rattus norvegicus [27] = test: Toxicity in Sprague-Dawley rat administered via oral gavage qd for 28 consecutive days; details: in vivo; procedure, shortened: as §4
Canis familiaris [28] = test: Toxicity in Beagle dog assessed as early death at 5 to 25 mg/kg, po administered as gelatin capsule once daily for 28 days measured on day 29; type: organism-based, Canis lupus familiaris; details: in vivo, 672 h; procedure, shortened: as §3

CC(C)(C)[C@H](N)C(=O)Oc1ccccc1C(=O)Nc1ncc([N+](=O)[O-])s1.Cl
Drug metabolism (Plasma): Metabolite_Detected | Activity (Canis familiaris [1]): Non-Toxic | Activity (Rattus norvegicus [2]): Non-Toxic | NOAEL (Canis familiaris [3]): 25 mg/kg/day | Activity (Canis familiaris [4]): Non-Toxic | Activity (Rattus norvegicus [5]): Toxic | Activity (Rattus norvegicus [6]): Non-Toxic | Activity (Rattus norvegicus [7]): Toxic | Activity (Rattus norvegicus [8]): Toxic | Activity (Canis familiaris [9]): Non-Toxic | AUCt (Rattus norvegicus [10]): 5210 ng·h/mL | Activity (Rattus norvegicus [11]): Toxic | Activity (Rattus norvegicus [12]): Non-Toxic | Activity (Canis familiaris [13]): Toxic | Activity (Rattus norvegicus [14]): Toxic | Activity (Rattus norvegicus [15]): Toxic | Drug metabolism (Canis familiaris [16]): Dose-dependent effect | Activity (Rattus norvegicus [17]): Non-Toxic | beta t1/2 (Rattus norvegicus [18]): 22.8 min | AUCt (Rattus norvegicus [19]): 3120 ng·h/mL | Activity (Rattus norvegicus [20]): Toxic | Activity (Rattus norvegicus [21]): Non-Toxic | Cmax (Rattus norvegicus [22]): 7890 ng/mL | Activity (Canis familiaris [23]): Non-Toxic | Activity (Rattus norvegicus [24]): Toxic | Activity (Rattus norvegicus [25]): Toxic | Activity (Rattus norvegicus [26]): Toxic | NOAEL (Rattus norvegicus [27]): 10 mg/kg | Activity (Canis familiaris [28]): Non-Toxic
